A word on the GI50: it is the concentration at which growth is held to half of that of the control. A lower GI50 goes with greater sensitivity of the cells.

The source of these data is ChEMBL document CHEMBL1132570, “Synthesis of cytotoxic indenoisoquinoline topoisomerase I poisons” (1999).

Assay [1] has as its system SF-539. The assay can be described thus: Compound was tested for its cytotoxicity against CNS SF-539 Human cancer cell line. The class given is functional. In short, it runs like this:
(§1)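 GI50 = concentration giving 50% growth inhibition, from a screen of about 55 human cancer cell lines over a 10^-8 to 10^-4 M test range. Values come from two determinations where a population standard deviation is shown, otherwise from single determinations.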

For assay [2], the system named is DU-145. Description: Cytotoxicity against prostate DU-145 human cancer cell line. The class given is functional. In short, it runs like this: as §1
The target of assay [3] is T1, DNA topoisomerase 1 (Homo sapiens) (UniProt P11387).
T1 sequence (whole entry): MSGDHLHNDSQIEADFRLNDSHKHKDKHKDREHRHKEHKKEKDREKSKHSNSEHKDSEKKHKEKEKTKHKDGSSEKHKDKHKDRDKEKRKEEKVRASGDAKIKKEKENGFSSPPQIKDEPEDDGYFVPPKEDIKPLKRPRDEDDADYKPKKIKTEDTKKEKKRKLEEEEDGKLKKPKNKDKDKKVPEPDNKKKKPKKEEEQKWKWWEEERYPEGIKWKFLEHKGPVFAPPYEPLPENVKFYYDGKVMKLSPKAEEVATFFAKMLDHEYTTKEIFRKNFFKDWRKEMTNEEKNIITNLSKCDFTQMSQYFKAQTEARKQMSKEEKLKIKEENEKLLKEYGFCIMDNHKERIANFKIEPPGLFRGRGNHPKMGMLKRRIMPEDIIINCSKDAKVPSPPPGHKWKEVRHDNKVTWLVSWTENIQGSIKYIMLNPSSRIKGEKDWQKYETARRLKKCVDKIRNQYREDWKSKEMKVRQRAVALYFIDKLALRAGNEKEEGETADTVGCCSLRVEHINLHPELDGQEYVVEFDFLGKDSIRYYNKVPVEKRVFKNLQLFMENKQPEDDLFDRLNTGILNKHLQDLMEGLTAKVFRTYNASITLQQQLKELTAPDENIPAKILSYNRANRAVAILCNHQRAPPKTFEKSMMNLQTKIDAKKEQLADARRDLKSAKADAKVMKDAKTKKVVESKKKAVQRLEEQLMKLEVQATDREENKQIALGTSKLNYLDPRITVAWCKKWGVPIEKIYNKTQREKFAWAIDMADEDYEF
Description: The activity was examined against DNA topoisomerase I mediated DNA cleavage using 3''-End-labelled 161 BP plasmid DNA. +/- indicates less than 20% of the activity of 1 uM camptothecin. The procedure, abridged:
(§2)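 A 161 bp PvuII–HindIII fragment of pBluescript SK(–) was 3'-end-labeled at the HindIII site with [α-32P]dCTP by Klenow fill-in. About 50 000 dpm per reaction was incubated with top1 and drug (0.1–300 μM) at 30 °C for 30 min, then stopped with 0.5% SDS (final). Products were run on 16% polyacrylamide/7 M urea gels at 51 °C and imaged by phosphorimager.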

In assay [4] the test system is HOP-62. Description: Cytotoxicity against lung HOP-62 human cancer cell line. The assay is classed as functional. The procedure, abridged:
as §1

The test system of assay [5] is HCT-116. Description: Cytotoxicity against colon HCT116 human cancer cell line. The assay is classed as functional. In short, it runs like this: as §1
Assay [6] has as its system MDA-MB-435. The assay can be described thus: In vitro cytotoxicity against MDA-MB-435 (Human breast cancer) cell line. The class given is functional. In short, it runs like this: as §1
The test system of assay [7] is OVCAR-3. Description: Cytotoxicity against ovarian OVCAR-3 human cancer cell line. The assay is classed as functional. The procedure, abridged:
as §1

Assay [8] deals with SN12C. The assay can be described thus: In vitro cytotoxicity against SN12C (Human renal cancer) cell line. The class given is functional. The procedure, abridged:
as §1

Assay [9] concerns UACC-62. Description: In vitro cytotoxicity against UACC-62 (Human melanoma) cell line. The class given is functional. The procedure, abridged:
as §1

The target in assay [10] is T1, DNA topoisomerase 1 (Homo sapiens). Description: The activity was examined against DNA topoisomerase I mediated DNA cleavage using 3'-End-labelled 161 BP plasmid DNA.0 indicates inactive. The procedure, abridged: as §2
Assay [11] has as its system SF-539. Description: Compound was tested for its cytotoxicity against CNS SF-539 cell line. The class given is functional. The conditions noted are these: Homo sapiens. The procedure, abridged:
as §1

Assay [12] has as its target T1, DNA topoisomerase 1 (Homo sapiens). Description: The activity was examined against DNA topoisomerase I mediated DNA cleavage using 3''-End-labelled 161 BP plasmid DNA; + indicates between 20 and 50% of the activity 0f 1 uM camptothecin. In short, it runs like this:
as §2

Assay [13] shares this target. The assay can be described thus: The activity was examined against DNA topoisomerase I mediated DNA cleavage using 3''-End-labelled 161 BP plasmid DNA. +/- less than 20% of the activity 0f 1 uM camptothecin. In short, it runs like this: as §2
For assay [14] the target is unchanged. The assay can be described thus: The activity was examined against DNA topoisomerase I mediated DNA cleavage using 3''-End-labelled 161 BP plasmid DNA. +/- indicates less than 20% of the activity 0f 1 uM camptothecin. In short, it runs like this:
as §2

For assay [15] the target is unchanged. The assay can be described thus: The activity was examined against DNA topoisomerase I mediated DNA cleavage using 3''-End-labelled 161 BP plasmid DNA.+/- indicates less than 20% of the activity of 1 uM camptothecin. The procedure, abridged:
as §2

Assay [16] shares this target. Description: The activity was examined against DNA topoisomerase I mediated DNA cleavage using 3'-End-labelled 161 BP plasmid DNA. 0 indicates inactive. In short, it runs like this: as §2
For assay [17], the system named is SF-539. Description: Compound was tested for its cytotoxicity against CNS SF-539 Human cancer cell line.
Assay [18] has as its target T1, DNA topoisomerase 1 (Homo sapiens). Description: The activity was examined against DNA topoisomerase I mediated DNA cleavage using 3'-End-labelled 161 BP plasmid DNA; 0 indicates inactive. The procedure, abridged:
as §2

Assay [19] deals with DU-145. Description: Compound was tested for its cytotoxicity against prostate DU-145 Human cancer cell line. The assay is classed as functional. The procedure, abridged:
as §1

`COc1cc2c(cc1OC)[C@H]1C(=O)c3cc4c(cc3[C@H]1N(C)C2=O)OCO4`: the GI50 in [1] was 3.1 µM; in assay [2], 4.1 µM; in assay [4], 9.4 µM; in assay [5], 2 µM; in assay [6] it was 17 µM; in [7] it was 6.7 µM. Further, the figures for the GI50 in [8] and in [9] were 2.1 µM and 0.42 µM, respectively. In [3], the Top1 cleavage activity entry was “+/-”.
In the case of `COc1cc2c3c(n(C)c(=O)c2cc1OC)-c1cc(OCc2ccccc2)c(OCc2ccccc2)cc1C3=O`, the GI50 in assay [1] was 39 µM; in assay [2] it was over 100 µM; in assay [4], 46 µM; in [5], 80 µM; in assay [6] it was over 100 µM; in assay [7], 58 µM. For the same compound, the GI50 in assay [8] and in assay [9] was over 100 µM in each case. This compound yielded a Top1 cleavage activity in [10] of 0.
Consider `O=C1c2ccccc2-c2c1c1ccccc1c(=O)n2CCCCO`, for which the GI50 in assay [11] is 4.6 µM; in assay [2] it was over 100 µM; in assay [4], 13 µM; in assay [5], 3.2 µM; in assay [6], over 100 µM; in [7] it was 74 µM. For the same compound, the GI50 stood at 7.4 µM in [8] and 4.4 µM in [9]. The Top1 cleavage activity in assay [12] is 20-50% of the activity 0f 1 uM camptothecin.
Turning to `CCn1c2c(c3cc(OC)c(OC)cc3c1=O)C(=O)c1cc3c(cc1-2)OCO3`, the concentration for 50% growth inhibition (GI50) in [1] amounted to 2 µM; in assay [2] it was 2.3 µM; in assay [4], 2.2 µM; in assay [5], 2.6 µM; in assay [6], 2.6 µM; in [7] it was 3 µM. The concentration for 50% growth inhibition (GI50) in assay [8] is 3.6 µM; in assay [9], 2.1 µM. The Top1 cleavage activity result in assay [13] is on record as “+/-”.
For `COc1cc2c(cc1OC)[C@H]1C(=O)c3cc(OS(C)(=O)=O)c(OC)cc3[C@H]1N(C)C2=O`, the Top1 cleavage activity entry in assay [14] is given as “+/-”.
Turning to `CCN1C(=O)c2cc(OC)c(OC)cc2[C@H]2C(=O)c3cc4c(cc3[C@H]21)OCO4`, the concentration for 50% growth inhibition (GI50) in assay [2] amounted to 0.42 µM; in [4], 0.29 µM; in assay [5], 0.29 µM; in [6], 0.45 µM; in assay [7], 0.44 µM; in assay [9] it was 0.18 µM. Also, the Top1 cleavage activity result in assay [15] is given as “+/-”.
As for `COc1cc2c(c(OC)c1OC)C(=O)c1c-2n(C)c(=O)c2ccccc12`, the 50% growth inhibitory concentration (GI50) in assay [2] was over 100 µM; in [4], 24 µM; in [7] it was over 100 µM; in assay [8], over 100 µM; in [17], over 100 µM. The compound further gave a Top1 cleavage activity in assay [16] of 0.
Take `Cn1c2c(c3ccccc3c1=O)C(=O)c1cc(OCc3ccccc3)c(OCc3ccccc3)cc1-2`: the concentration for 50% growth inhibition (GI50) is over 100 µM in assay [1]; over 100 µM in assay [19]; 72 µM in assay [4]; over 100 µM in assay [5]; over 100 µM in assay [6]; over 100 µM in assay [7]. The figures for the GI50 in [8] and in assay [9] were 88 µM and 93 µM, respectively. The Top1 cleavage activity in assay [18] stood at 0.
